Laboratory results taken from ChEMBL document CHEMBL1127461, “Synthesis of new acyclic pyrimidine nucleoside analogs as potential antiviral drugs” (J Med Chem, 1994).

Tests used:
[1] = system: Human alphaherpesvirus 1; experiment: In Vitro antiviral activity against HSV-1 at 0.5 ug/mL concentration; type: functional
Method in brief: (§1)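 Mouse embryo cell cultures infected with HSV-1 were exposed to compound at 0.05, 0.5, 5, 50 and 500 μg/mL for 3 days. Infected cultures were then inspected macro- and microscopically, and reduction or inhibition of virus-induced cell destruction was scored. Aciclovir, 5-ethyldeoxyuridine and PMEG served as reference drugs.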

[2] = system: Human alphaherpesvirus 1; experiment: In Vitro antiviral activity against HSV-1 at 500 ug/mL concentration; type: functional; method in brief: as §1
[3] = In Vitro cytotoxicity […] at 50 ug/mL concentration; type: organism-based
Method in brief: (§2)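 Uninfected mouse embryo cell cultures were exposed to compound at 0.05, 0.5, 5, 50 and 500 μg/mL for 3 days. Cultures were then examined macro- and microscopically, and growth inhibition or disruption of the cells was taken as cytotoxicity.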

[4] = In Vitro cytotoxicity against HSV-1 at 5 ug/mL concentration; type: organism-based; details: human alphaherpesvirus 1, in vitro; method in brief: as §2
[5] = system: Human alphaherpesvirus 1; experiment: In Vitro antiviral activity against HSV-1 at 5 ug/mL concentration; type: functional; method in brief: as §1
[6] = system: Human alphaherpesvirus 1; experiment: In Vitro antiviral activity against HSV-1 at 50 ug/mL concentration; type: functional; method in brief: as §1
[7] = system: Human alphaherpesvirus 1; experiment: In Vitro antiviral activity against HSV-1 at 0.05 ug/mL concentration; type: functional; method in brief: as §1
[8] = In Vitro cytotoxicity […] at 500 ug/mL concentration; type: organism-based; method in brief: as §2

O=[N+]([O-])c1c(O)nc(O)nc1NCCCCO
inhibition at 0.5 µg/mL [1]: 0% | inhibition at 500 µg/mL [2]: 0% | inhibition at 50 ug/mL [3]: 0% | inhibition at 5 ug/mL [4]: 0% | inhibition at 5 µg/mL [5]: 0% | inhibition at 50 µg/mL [6]: 0% | inhibition at 0.05 µg/mL [7]: 0% | inhibition at 500 ug/mL [8]: 0%

Nc1nc(O)c([N+](=O)[O-])c(NCCCCO)n1
inhibition at 0.5 µg/mL [1]: 0% | inhibition at 500 µg/mL [2]: 0% | inhibition at 50 ug/mL [3]: 0% | inhibition at 5 ug/mL [4]: 0% | inhibition at 5 µg/mL [5]: 0% | inhibition at 50 µg/mL [6]: 0% | inhibition at 0.05 µg/mL [7]: 0% | inhibition at 500 ug/mL [8]: 100%

Nc1nc(O)c([N+](=O)[O-])c(NCCOCP(=O)(O)O)n1
inhibition at 0.5 µg/mL [1]: 0% | inhibition at 500 µg/mL [2]: 0% | inhibition at 50 ug/mL [3]: 0% | inhibition at 5 ug/mL [4]: 0% | inhibition at 5 µg/mL [5]: 0% | inhibition at 50 µg/mL [6]: 0% | inhibition at 0.05 µg/mL [7]: 0% | inhibition at 500 ug/mL [8]: 0%

OCCCCNc1cc(O)nc(O)n1
inhibition at 0.5 µg/mL [1]: 0% | inhibition at 500 µg/mL [2]: 0% | inhibition at 50 ug/mL [3]: 0% | inhibition at 5 ug/mL [4]: 0% | inhibition at 5 µg/mL [5]: 0% | inhibition at 50 µg/mL [6]: 0% | inhibition at 0.05 µg/mL [7]: 0% | inhibition at 500 ug/mL [8]: 25%

Nc1nc(Cl)cc(NCCCCO)n1
inhibition at 0.5 µg/mL [1]: 0% | inhibition at 500 µg/mL [2]: 0% | inhibition at 50 ug/mL [3]: 0% | inhibition at 5 ug/mL [4]: 0% | inhibition at 5 µg/mL [5]: 0% | inhibition at 50 µg/mL [6]: 0% | inhibition at 0.05 µg/mL [7]: 0% | inhibition at 500 ug/mL [8]: 50%

Nc1nc(O)c(N)c(NCCOCP(=O)(O)O)n1
inhibition at 0.5 µg/mL [1]: 100% | inhibition at 5 µg/mL [5]: 100% | inhibition at 0.05 µg/mL [7]: 50% | inhibition at 500 ug/mL [8]: 75%

Nc1nc(O)c2ncn(COCCP(=O)(O)O)c2n1
inhibition at 0.5 µg/mL [1]: 100% | inhibition at 0.05 µg/mL [7]: 100%

Nc1nc(O)cc(NCCCCO)n1
inhibition at 0.5 µg/mL [1]: 0% | inhibition at 500 µg/mL [2]: 0% | inhibition at 50 ug/mL [3]: 0% | inhibition at 5 ug/mL [4]: 0% | inhibition at 5 µg/mL [5]: 0% | inhibition at 50 µg/mL [6]: 0% | inhibition at 0.05 µg/mL [7]: 0% | inhibition at 500 ug/mL [8]: 0%

OCCCCNc1nc(O)nc(O)c1I
inhibition at 0.5 µg/mL [1]: 0% | inhibition at 500 µg/mL [2]: 0% | inhibition at 50 ug/mL [3]: 100% | inhibition at 5 ug/mL [4]: 0% | inhibition at 5 µg/mL [5]: 0% | inhibition at 50 µg/mL [6]: 0% | inhibition at 0.05 µg/mL [7]: 0% | inhibition at 500 ug/mL [8]: 100%

Nc1nc2c(ncn2COCCO)c(=O)[nH]1 [ACYCLOVIR]
inhibition at 0.5 µg/mL [1]: 100% | inhibition at 500 µg/mL [2]: 100% | inhibition at 50 ug/mL [3]: 0% | inhibition at 5 ug/mL [4]: 0% | inhibition at 5 µg/mL [5]: 100% | inhibition at 50 µg/mL [6]: 100% | inhibition at 0.05 µg/mL [7]: 100% | inhibition at 500 ug/mL [8]: 0%

CCc1cn([C@H]2C[C@H](O)[C@@H](CO)O2)c(=O)[nH]c1=O [EDOXUDINE]
inhibition at 0.5 µg/mL [1]: 25% | inhibition at 500 µg/mL [2]: 100% | inhibition at 50 ug/mL [3]: 0% | inhibition at 5 ug/mL [4]: 0% | inhibition at 5 µg/mL [5]: 100% | inhibition at 50 µg/mL [6]: 100% | inhibition at 0.05 µg/mL [7]: 0% | inhibition at 500 ug/mL [8]: 0%
